Data published in ChEMBL document CHEMBL2157880, “Synthesis, antimycobacterial and antibacterial activity of ciprofloxacin derivatives containing a N-substituted benzyl moiety” (2012).
Values after ≈ are worked out from the molar mass of the structure shown.

Columns and labels:
Type in all cases: functional
Enterococcus faecium [1] = test: Antibacterial activity against Enterococcus faecium 10-9 after 18 to 24 hrs by NCCLS method
How it was run: (§1)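 Standard NCCLS (M100-S11) MIC testing against Gram-positive and Gram-negative strains. Plates were incubated at 35 °C for 18–24 h. The MIC was read as the lowest concentration giving complete inhibition of visible bacterial growth.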

Escherichia coli [2] = test: Antibacterial activity against extended spectrum beta-lactamases producing Escherichia coli 10-2 after 18 to 24 hrs by NCCLS method; how it was run: as §1
Escherichia coli [3] = test: Antibacterial activity against Escherichia coli 10-1 after 18 to 24 hrs by NCCLS method; how it was run: as §1
Staphylococcus aureus [4] = test: Antibacterial activity against methicillin-sensitive Staphylococcus aureus 10-14 after 18 to 24 hrs by NCCLS method; how it was run: as §1
Escherichia coli [5] = test: Antibacterial activity against Escherichia coli 10-2 after 18 to 24 hrs by NCCLS method; how it was run: as §1
Escherichia coli [6] = test: Antibacterial activity against extended spectrum beta-lactamases producing Escherichia coli 10-3 after 18 to 24 hrs by NCCLS method; how it was run: as §1
Staphylococcus aureus [7] = test: Antibacterial activity against methicillin-resistant Staphylococcus aureus 10-15 after 18 to 24 hrs by NCCLS method
How it was run: (§2)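 Incubated at 35 °C for 18–24 h under NCCLS (M100-S11) standards. MIC was read as the lowest concentration giving complete inhibition of visible bacterial growth.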

Klebsiella pneumoniae [8] = test: Antibacterial activity against Klebsiella pneumoniae 10-3 after 18 to 24 hrs by NCCLS method; how it was run: as §1
Enterococcus faecium [9] = test: Antibacterial activity against Enterococcus faecium 10-6 after 18 to 24 hrs by NCCLS method; how it was run: as §1
Streptococcus pneumoniae [10] = test: Antibacterial activity against Streptococcus pneumoniae 10-6 after 18 to 24 hrs by NCCLS method; how it was run: as §1
Staphylococcus aureus [11] = test: Antibacterial activity against methicillin-sensitive Staphylococcus aureus 10-13 after 18 to 24 hrs by NCCLS method; how it was run: as §1
Klebsiella pneumoniae [12] = test: Antibacterial activity against extended spectrum beta-lactamases producing Klebsiella pneumoniae 10-3 after 18 to 24 hrs by NCCLS method; how it was run: as §1
Pseudomonas aeruginosa [13] = test: Antibacterial activity against Pseudomonas aeruginosa 10-5 after 18 to 24 hrs by NCCLS method; how it was run: as §1
Staphylococcus aureus [14] = test: Antibacterial activity against Staphylococcus aureus ATCC 2592 after 18 to 24 hrs by NCCLS method; how it was run: as §1
Klebsiella pneumoniae [15] = test: Antibacterial activity against extended spectrum beta-lactamases producing Klebsiella pneumoniae 10-2 after 18 to 24 hrs by NCCLS method; how it was run: as §1
Pseudomonas aeruginosa [16] = test: Antibacterial activity against Pseudomonas aeruginosa 10-20 after 18 to 24 hrs by NCCLS method; how it was run: as §1
Enterococcus faecalis [17] = test: Antibacterial activity against Enterococcus faecalis 10-5 after 18 to 24 hrs by NCCLS method; how it was run: as §1
Pseudomonas aeruginosa [18] = test: Antibacterial activity against Pseudomonas aeruginosa 10-12 after 18 to 24 hrs by NCCLS method; how it was run: as §1
[19] = test system: Staphylococcus epidermidis; test: Antibacterial activity against methicillin-sensitive Staphylococcus epidermidis 10-11 after 18 to 24 hrs by NCCLS method; how it was run: as §1
Escherichia coli [20] = test: Antibacterial activity against Escherichia coli 10-3 after 18 to 24 hrs by NCCLS method; how it was run: as §1
Escherichia coli [21] = test: Antibacterial activity against Escherichia coli ATCC 25922 after 18 to 24 hrs by NCCLS method; how it was run: as §1
Staphylococcus aureus [22] = test: Antibacterial activity against methicillin-sensitive Staphylococcus aureus 10-11 after 18 to 24 hrs by NCCLS method; how it was run: as §1
Streptococcus pneumoniae [23] = test: Antibacterial activity against Streptococcus pneumoniae 10-1 after 18 to 24 hrs by NCCLS method; how it was run: as §1
[24] = test system: Staphylococcus epidermidis; test: Antibacterial activity against methicillin-resistant Staphylococcus epidermidis 10-13 after 18 to 24 hrs by NCCLS method; how it was run: as §2
Klebsiella pneumoniae [25] = test: Antibacterial activity against Klebsiella pneumoniae 10-4 after 18 to 24 hrs by NCCLS method; how it was run: as §1
Klebsiella pneumoniae [26] = test: Antibacterial activity against extended spectrum beta-lactamases producing Klebsiella pneumoniae 10-1 after 18 to 24 hrs by NCCLS method; how it was run: as §1
Enterococcus faecalis [27] = test: Antibacterial activity against Enterococcus faecalis 10-7 after 18 to 24 hrs by NCCLS method; how it was run: as §1
Pseudomonas aeruginosa [28] = test: Antibacterial activity against Pseudomonas aeruginosa 10-18 after 18 to 24 hrs by NCCLS method; how it was run: as §1
Pseudomonas aeruginosa [29] = test: Antibacterial activity against Pseudomonas aeruginosa 10-9 after 18 to 24 hrs by NCCLS method; how it was run: as §1
Staphylococcus aureus [30] = test: Antibacterial activity against methicillin-resistant Staphylococcus aureus 10-11 after 18 to 24 hrs by NCCLS method; how it was run: as §2
Escherichia coli [31] = test: Antibacterial activity against extended spectrum beta-lactamases producing Escherichia coli 10-4 after 18 to 24 hrs by NCCLS method; how it was run: as §1
Staphylococcus aureus [32] = test: Antibacterial activity against methicillin-resistant Staphylococcus aureus 10-13 after 18 to 24 hrs by NCCLS method; how it was run: as §2
[33] = test system: Mycobacterium tuberculosis; test: Antimycobacterial activity against Mycobacterium tuberculosis H37Rv ATCC 27294 by microplate alamar blue assay
How it was run: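 Microplate Alamar Blue fluorescence assay on strain H37Rv ATCC 27294. MIC was the lowest concentration cutting fluorescence by ≥90% against the mean of replicate bacterium-only controls.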

Pseudomonas aeruginosa [34] = test: Antibacterial activity against Pseudomonas aeruginosa 10-15 after 18 to 24 hrs by NCCLS method; how it was run: as §1
Klebsiella pneumoniae [35] = test: Antibacterial activity against Klebsiella pneumoniae 10-2 after 18 to 24 hrs by NCCLS method; how it was run: as §1
[36] = test system: Staphylococcus epidermidis; test: Antibacterial activity against methicillin-sensitive Staphylococcus epidermidis 10-15 after 18 to 24 hrs by NCCLS method; how it was run: as §2
[37] = test system: Staphylococcus epidermidis; test: Antibacterial activity against methicillin-resistant Staphylococcus epidermidis 10-10 after 18 to 24 hrs by NCCLS method; how it was run: as §2
Enterococcus faecalis [38] = test: Antibacterial activity against Enterococcus faecalis 10-6 after 18 to 24 hrs by NCCLS method; how it was run: as §1

Structure (SMILES) | MIC (Enterococcus faecium [1]) [µg/mL] | MIC (Escherichia coli [2]) [µg/mL] | MIC (Escherichia coli [3]) [µg/mL] | MIC (Staphylococcus aureus [4]) [µg/mL] | MIC (Escherichia coli [5]) [µg/mL] | MIC (Escherichia coli [6]) [µg/mL] | MIC (Staphylococcus aureus [7]) [µg/mL] | MIC (Klebsiella pneumoniae [8]) [µg/mL] | MIC (Enterococcus faecium [9]) [µg/mL] | MIC (Streptococcus pneumoniae [10]) [µg/mL] | MIC (Staphylococcus aureus [11]) [µg/mL] | MIC (Klebsiella pneumoniae [12]) [µg/mL] | MIC (Pseudomonas aeruginosa [13]) [µg/mL] | MIC (Staphylococcus aureus [14]) [µg/mL] | MIC (Klebsiella pneumoniae [15]) [µg/mL] | MIC (Pseudomonas aeruginosa [16]) [µg/mL] | MIC (Enterococcus faecalis [17]) [µg/mL] | MIC (Pseudomonas aeruginosa [18]) [µg/mL] | MIC [19] [µg/mL] | MIC (Escherichia coli [20]) [µg/mL] | further results
COc1cc(Br)c(CN2CCN(c3cc4c(cc3F)c(=O)c(C(=O)O)cn4C3CC3)CC2)cc1OC | > 128 | > 128 | > 128 | 4 (≈ 7.14 µM) | > 128 | > 128 | 32 (≈ 57.1 µM) | 8 (≈ 14.3 µM) | 8 (≈ 14.3 µM) | > 128 | 4 (≈ 7.14 µM) | > 128 | 8 (≈ 14.3 µM) | 2 (≈ 3.57 µM) | > 128 | 16 (≈ 28.6 µM) | > 128 | 8 (≈ 14.3 µM) | 8 (≈ 14.3 µM) | > 128 | MIC (Escherichia coli [21]): 0.25 µg/mL (≈ 0.446 µM); MIC (Staphylococcus aureus [22]): 4 µg/mL (≈ 7.14 µM); MIC (Streptococcus pneumoniae [23]): 8 µg/mL (≈ 14.3 µM); MIC [24]: 32 µg/mL (≈ 57.1 µM); MIC (Klebsiella pneumoniae [25]): > 128 µg/mL; MIC (Klebsiella pneumoniae [26]): > 128 µg/mL; MIC (Enterococcus faecalis [27]): > 128 µg/mL; MIC (Pseudomonas aeruginosa [28]): 8 µg/mL (≈ 14.3 µM); MIC (Pseudomonas aeruginosa [29]): 8 µg/mL (≈ 14.3 µM); MIC (Staphylococcus aureus [30]): 32 µg/mL (≈ 57.1 µM); MIC (Escherichia coli [31]): > 128 µg/mL; MIC (Staphylococcus aureus [32]): 32 µg/mL (≈ 57.1 µM); MIC [33]: > 32 µg/mL; MIC (Pseudomonas aeruginosa [34]): 16 µg/mL (≈ 28.6 µM); MIC (Klebsiella pneumoniae [35]): > 128 µg/mL; MIC [36]: > 128 µg/mL; MIC [37]: > 128 µg/mL; MIC (Enterococcus faecalis [38]): > 128 µg/mL
O=C(O)c1cn(C2CC2)c2cc(N3CCN(Cc4ccc5c(c4)OCCO5)CC3)c(F)cc2c1=O | 32 (≈ 66.7 µM) | > 128 | > 128 | 0.5 (≈ 1.04 µM) | 128 (≈ 267 µM) | > 128 | 4 (≈ 8.34 µM) | 8 (≈ 16.7 µM) | 2 (≈ 4.17 µM) | 32 (≈ 66.7 µM) | 0.25 (≈ 0.521 µM) | > 128 | 16 (≈ 33.4 µM) | 0.125 (≈ 0.261 µM) | > 128 | 32 (≈ 66.7 µM) | 4 (≈ 8.34 µM) | 16 (≈ 33.4 µM) | 0.5 (≈ 1.04 µM) | 16 (≈ 33.4 µM) | MIC (Escherichia coli [21]): 0.125 µg/mL (≈ 0.261 µM); MIC (Staphylococcus aureus [22]): 0.25 µg/mL (≈ 0.521 µM); MIC (Streptococcus pneumoniae [23]): 1 µg/mL (≈ 2.09 µM); MIC [24]: 16 µg/mL (≈ 33.4 µM); MIC (Klebsiella pneumoniae [25]): > 128 µg/mL; MIC (Klebsiella pneumoniae [26]): > 128 µg/mL; MIC (Enterococcus faecalis [27]): 32 µg/mL (≈ 66.7 µM); MIC (Pseudomonas aeruginosa [28]): 16 µg/mL (≈ 33.4 µM); MIC (Pseudomonas aeruginosa [29]): 64 µg/mL (≈ 133 µM); MIC (Staphylococcus aureus [30]): 16 µg/mL (≈ 33.4 µM); MIC (Escherichia coli [31]): 128 µg/mL (≈ 267 µM); MIC (Staphylococcus aureus [32]): 16 µg/mL (≈ 33.4 µM); MIC [33]: 2 µg/mL (≈ 4.17 µM); MIC (Pseudomonas aeruginosa [34]): 32 µg/mL (≈ 66.7 µM); MIC (Klebsiella pneumoniae [35]): > 128 µg/mL; MIC [36]: 8 µg/mL (≈ 16.7 µM); MIC [37]: 8 µg/mL (≈ 16.7 µM); MIC (Enterococcus faecalis [38]): 32 µg/mL (≈ 66.7 µM)
COc1cc(CN2CCN(c3cc4c(cc3F)c(=O)c(C(=O)O)cn4C3CC3)CC2)cc(OC)c1 | > 128 | > 128 | > 128 | 1 (≈ 2.08 µM) | > 128 | > 128 | 64 (≈ 133 µM) | 64 (≈ 133 µM) | 16 (≈ 33.2 µM) | > 128 | 0.5 (≈ 1.04 µM) | > 128 | 64 (≈ 133 µM) | 1 (≈ 2.08 µM) | > 128 | 64 (≈ 133 µM) | 128 (≈ 266 µM) | 64 (≈ 133 µM) | 4 (≈ 8.31 µM) | > 128 | MIC (Escherichia coli [21]): 1 µg/mL (≈ 2.08 µM); MIC (Staphylococcus aureus [22]): 1 µg/mL (≈ 2.08 µM); MIC (Streptococcus pneumoniae [23]): 8 µg/mL (≈ 16.6 µM); MIC [24]: 128 µg/mL (≈ 266 µM); MIC (Klebsiella pneumoniae [25]): > 128 µg/mL; MIC (Klebsiella pneumoniae [26]): > 128 µg/mL; MIC (Enterococcus faecalis [27]): > 128 µg/mL; MIC (Pseudomonas aeruginosa [28]): 128 µg/mL (≈ 266 µM); MIC (Pseudomonas aeruginosa [29]): 128 µg/mL (≈ 266 µM); MIC (Staphylococcus aureus [30]): 128 µg/mL (≈ 266 µM); MIC (Escherichia coli [31]): > 128 µg/mL; MIC (Staphylococcus aureus [32]): > 128 µg/mL; MIC [33]: 2 µg/mL (≈ 4.15 µM); MIC (Pseudomonas aeruginosa [34]): 64 µg/mL (≈ 133 µM); MIC (Klebsiella pneumoniae [35]): > 128 µg/mL; MIC [36]: 128 µg/mL (≈ 266 µM); MIC [37]: > 128 µg/mL; MIC (Enterococcus faecalis [38]): > 128 µg/mL
